Laboratory results from publication PMC4390068 (Medicinal chemistry research : an international journal for …, 2014).
“Also recorded” adds a separate entry of the source. Where two headings read alike, the source gives them in different places. One block for each compound: values may come before it.

Experiments:
[1] = system: iNOS protein expression in LPS-activated BV-2 microglial cells; assay: Inducible NOS protein expression by immunohistochemistry; format: cell-based, murine; settings: LPS-activated BV-2 cells; 4.4 and 8.9 µM chalcone (1)
In short: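 LPS (E. coli O111:B4, 1 µg/ml, 24 h) activated BV-2 cells at 0.5 × 10^6 cells/ml in phenol-red-free DMEM with 5 % FBS and 3 mM L-glutamine. Test compound came from DMSO stock diluted in HBSS + 5 mM HEPES pH 7.4, with final DMSO <0.5 %. Cells were fixed (4 % paraformaldehyde), permeabilised (0.1 % Triton X-100/PBS) and given rabbit N-terminal anti-iNOS, then Alexa Fluor 488 anti-rabbit (each 2 h, 37 °C), with propidium iodide counterstain and confocal imaging. Dexamethasone 1 µM served as comparator.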

[2] = system: LPS-stimulated BV-2 microglia cells; assay: Inflammatory cytokines Multi-Analyte ELISArray MEM-004A; format: cell-based, murine; settings: LPS-activated BV-2 cells, 24 h supernatant
In short: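 BV-2 cells were activated with E. coli O111:B4 LPS (1 µg/ml) plus test compound (final DMSO <0.5 %). Supernatants taken at 24 h were stored at −20 °C, then incubated with capture antibodies and mixed antigen standards (2 h, RT), biotinylated detection antibodies (1 h, RT), avidin–HRP (30 min) and development reagent. Absorbance was read at 450 nm, corrected at 570 nm. Results are % of LPS controls, mean ± STD, n = 2, Student's t test.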

[3] = system: LPS-activated BV-2 microglial cells; assay: NO; format: cell-based, murine; settings: for IC50: read-out: LPS-NO2 IC50
[4] = Cell viability by resazurin; format: cell-based; settings: mouse

SMILES: COc1cc(/C=C/C(=O)c2ccc(OC)c(OC)c2O)cc(OC)c1OC [Compound 1, 2′-hydroxy-3,4,5,3′,4′-pentamethoxychalcone]
iNOS protein expression [1]: reducing iNOS protein expression; also recorded: reduction of iNOS protein | IL-1α production and release [2]: attenuated | IL-6 production and release [2]: attenuated | IL-10 production and release [2]: attenuated | NO inhibition / anti-inflammatory effect (in words) ([3]; BV-2 cells, LPS 1 µg/ml): complete inhibition of NO | CC50 ([4]; BV-2 microglial cells): 18.3 µM

IC50 ([3]; BV-2 cells, LPS 1 µg/ml, 24 h, regression of min. 5 concentrations below 40 µM, n = 4): 2.2 µM
SMILES: COc1cc(/C=C/C(=O)c2ccccc2O)cc(OC)c1OC [Compound 2, 2′-hydroxy-3,4,5-trimethoxychalcone]

SMILES: C[C@@H]1C[C@H]2[C@@H]3CCC4=CC(=O)C=C[C@]4(C)[C@@]3(F)[C@@H](O)C[C@]2(C)[C@@]1(O)C(=O)CO [Dexamethasone, reference compound]
CC50 [4]: > 50 µM

IC50 ([3]; Mus musculus, BV-2, 24 h): 3.1 µM
SMILES: CC(=N)NCCCC[C@H](N)C(=O)O [L-NIL, L-N6-(1-iminoethyl)lysine, reference compound]
